# Only some compounds are listed: those with a hit (about 2.6% of all), similar ones and a draw of the others.
# rCAG RNA binder: binders of r(CAG) RNA repeats, primary screen, biochemical, fluorescence; inhibition, % at 3 µM; r(CAG) RNA repeat, TO-PRO-1 dye displacement fluorescence; 370,000 compounds, 1.3% hits;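 active = inhibition above the plate cutoff, the mean of all test compounds on that plate plus 3 SD, cut at about 35% in these data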;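 also: 0% = DMSO alone and 100% = 100 µM mitoxantrone as full dye displacement; higher means more dye released from RNA so lower well fluorescence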
# NR2E3 ag-1: NR2E3 agonists in two-hybrid cells, primary screen, cell-based, luminescence, CHO-S, Gal4-NCOR/VP16-NR2E3 | inhibition of corepressor binding, % at 3.98 µM | Photoreceptor-specific nuclear receptor (Homo sapiens), Q9Y5X4 | luciferase | AID 602229, 2012 | 360,000 compounds, 0.35% hits;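 active = inhibition above the mean of all tested compounds plus 3 SD, cut at about 70% in these data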;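 also: 0% = DMSO with NR2E3 transfected cells and 100% = cells lacking NR2E3 construct; higher means lower luciferase signal from less NR2E3 corepressor binding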
# NR1D1 modulator: modulators of Rev-erb alpha DNA binding, primary screen, biochemical, FITC-DNA, fluorescence polarization, uHTS. 370,000 compounds, 0.79% hits. Nuclear receptor subfamily 1 group D member 1 (Homo sapiens), P20393. AID 1259318, 2017. activity, % at 10 µM. Rev-erbα–FITC-DNA binding, 90 min;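 active = activity above about 14%, limit read from the data; passing the limit was not always enough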;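 also: 0% = DMSO wells with 35 nM protein and 100% = DMSO wells with 750 nM protein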
# Target sequence (P20393 whole entry, looked up): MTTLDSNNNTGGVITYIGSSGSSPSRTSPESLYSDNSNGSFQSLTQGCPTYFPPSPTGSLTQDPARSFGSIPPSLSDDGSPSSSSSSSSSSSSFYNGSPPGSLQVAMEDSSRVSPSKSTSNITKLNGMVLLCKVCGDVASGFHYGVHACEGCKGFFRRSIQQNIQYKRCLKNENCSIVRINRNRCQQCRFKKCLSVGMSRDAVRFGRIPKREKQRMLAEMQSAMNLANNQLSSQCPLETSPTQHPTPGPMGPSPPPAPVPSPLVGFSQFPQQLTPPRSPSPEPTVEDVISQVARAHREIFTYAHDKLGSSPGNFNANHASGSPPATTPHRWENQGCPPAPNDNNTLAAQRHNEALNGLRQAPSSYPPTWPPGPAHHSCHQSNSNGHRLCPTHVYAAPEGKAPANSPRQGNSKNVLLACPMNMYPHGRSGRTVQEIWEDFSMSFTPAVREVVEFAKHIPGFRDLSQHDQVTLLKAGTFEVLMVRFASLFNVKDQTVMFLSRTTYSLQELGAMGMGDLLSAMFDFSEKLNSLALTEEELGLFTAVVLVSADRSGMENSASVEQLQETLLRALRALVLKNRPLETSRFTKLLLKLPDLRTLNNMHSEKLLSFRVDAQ
# NR2E3 ag-2: inhibitors of NR2E3-RetCOR corepressor binding, primary screen, NR2E3 agonist project, biochemical, TR-FRET, GST-NR2E3, biotin-RetCOR | Photoreceptor-specific nuclear receptor (Homo sapiens), Q9Y5X4 | 1536-well | inhibition of corepressor binding, % at 4.78 µM | 320,000 compounds, 0.12% hits | AID 2300, 2010;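 active = percent inhibition above the cutoff of mean plus 3 SD of all tested compounds, set per screening campaign, cut at about 20% in these data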;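 also: 0% = DMSO wells and 100% = biotin wells as full block of FRET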
#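 Material: NR2E3–RetCOR corepressor complex / Amount: 1.35 nM GST-NR2E3 / Medium: Tris pH 7.5 / Compound: single nominal compound dose of 4.8 µM / Incubation: 5 h at 4 °C / Technique: TR-FRET, Eu(K)-anti-GST donor, streptavidin-D2 acceptor, ex 340, em 617/671 nm / Read-out basis: percent loss of FRET ratio relative to control wells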
# PG9 binder: binders of HIV-1 gp120 antibody PG9, primary screen, biochemical, TR-FRET. TR-FRET gp120-PG9 antibody binding. HIV-1 gp120 / PG9 antibody interaction. inhibition, % at 6.7 µM. 360,000 compounds, 0.43% hits. AID 624416, 2012; in the data active = inhibition above about 8.5%
# rCAG binder conf: small molecules binding CAG repeat RNA – biochemical, fluorescence, confirmation; inhibition, % at 3 µM; r(CAG) RNA repeat, TO-PRO-1 dye displacement fluorescence; shares compounds with rCAG RNA binder; 4,300 compounds, 70% hits;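 active = inhibition above a per-plate cutoff, the mean inhibition of sample wells plus 3 SD, cut at about 35% in these data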;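 also: loss of TO-PRO-1 fluorescence as compound displaces dye from 1x1 AA loop RNA; 0% = DMSO only wells and 100% = 100 µM mitoxantrone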
# DNA CAG counter: displacement of TO-PRO-1 from CAG DNA duplex, counter-screen for rCAG RNA repeat binder project, biochemical, fluorescence, TO-PRO-1 dye, d(CAG) DNA oligo. d(CAG) DNA oligo TO-PRO-1 dye displacement. shares compounds with rCAG RNA binder. AID 652068, 2013. 4,300 compounds, 94% hits. inhibition, % at 3 µM;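 active = inhibition above its plate's cutoff, the mean test-well inhibition plus 3 SD, cut at about 4.8% in these data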;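 also: 0% = DNA dye mix with DMSO and 100% = 100 µM mitoxantrone; hits displace the dye from DNA and so lower well fluorescence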
# DNA CAG DR: inhibitors of DNA CAG/GTC TO-PRO-1 complex, dose response, counter-screen for rCAG RNA repeat binder project, biochemical, fluorescence, TO-PRO-1 dye | IC50, µM | DNA CAG/GTC duplex TO-PRO-1 dye displacement fluorescence | AID 686960, 2013 | shares compounds with rCAG RNA binder | 250 compounds, 20% hits; in the data active = IC50 below about 10 µM
# Starred values were filed as active, the others as inactive; i = inactive; . = no result given.
SMILES,rCAG RNA binder,NR2E3 ag-1,NR1D1 modulator,NR2E3 ag-2,PG9 binder,rCAG binder conf,DNA CAG counter,others
CC1=C(C#N)C(=O)NC(=O)/C1=C\c1ccc(-c2ccc(C)cc2[N+](=O)[O-])o1,43*,-32,2,.,0,73*,34*,DNA CAG DR=5.1*
Cc1cc(C)cc(Nc2nc3ccccc3c(=O)[nH]2)c1,41*,-2,-1,-1,-2,14,16*,
COc1ccc(/C=N/n2c(-c3ccccc3)n[nH]c2=S)cc1,11,0,3,0,-2,.,.,
Cc1ccc(NC(=O)CN2C(=O)S/C(=C\c3cccn3-c3cccc(C(=O)O)c3)C2=O)cc1C,7,7,0,2,-3,.,.,
O=C1/C(=C/C=C/c2ccco2)SC(=S)N1c1ccc(O)cc1,74*,-32,-27,2,-1,77*,46*,
COc1ccc(NC(=O)CN2C(=O)S/C(=C/c3cccn3-c3ccc(C(=O)O)cc3)C2=O)cc1,24,-12,-12,.,-2,.,.,
COc1ccc(S(=O)(=O)N(C)C[C@H]2Oc3c(NS(=O)(=O)c4ccc(F)cc4)cccc3C(=O)N([C@H](C)CO)C[C@@H]2C)cc1,15,-8,7,.,-2,.,.,
CC1(C(=O)NS(=O)(=O)c2ccc(Cl)cc2)CCN1C(=O)C1(c2ccc(Cl)cc2)CC1 (stereo not given),46*,1,-6,.,1,39*,8.7*,
CCc1cc2cc3c(cc2nc1SCC(=O)OC(C)C)OCO3,-3,4,3,-2,-1,.,.,
Cc1cccc(NC(=S)N/N=C/c2ccc([N+](=O)[O-])s2)c1,36*,-32,2,-1,-4,18,11*,
O=C(O)CCC(=O)Nc1ccc(S(=O)(=O)Nc2nccs2)cc1,5,8,2,3,0,.,.,
CCOC(=O)CC(=O)CSc1nc2c(sc(=S)n2-c2ccc(OCC)cc2)c(=O)[nH]1,61*,-23,-1,6,-1,53*,19*,
O=C(CN1C(=O)/C(=C/c2ccco2)SC1=S)Nc1ccc(C(=O)O)c(O)c1,93*,-26,-4,4,-3,85*,53*,
O=c1cc(CN2CCCC2)c2ccccc2o1,7,.,4,.,1,.,.,
C#CCN1C(=O)[C@]2(OCCC=C[C@H]2C)c2ccccc21,2,.,7,.,0,.,.,
CC(C)c1ccc(NC(=O)Nc2nc(C(N)C(C)C)cs2)cc1 (stereo not given),31,-26,5,.,-1,.,.,
COc1ccc(CNC(=O)c2sc(=O)n(Cc3ccc(C)cc3)c2C)cc1OC,2,23,-8,.,-1,.,.,
Cc1ccc2nc(-c3ccc(C#N)cc3)c(Cc3cccc(F)c3)n2c1,6,.,-7,.,0,.,.,
COc1ccc(OC)c(NC(=O)c2c(NC(=O)CCC(=O)O)sc3c2CCCCC3)c1,41*,-21,0,1,-1,49*,17*,
Cc1ccc(S(=O)(=O)Nn2c(O)c(C=C3N=c4ccccc4=N3)sc2=S)cc1,94*,-41,1,-2,-3,88*,60*,
CC(=O)N1c2ccc(S(=O)(=O)N3CCOCC3)cc2CC1C (stereo not given),2,0,2,-2,0,.,.,
CC(=O)N1c2ccc(S(=O)(=O)N3CCC(C(=O)N4CCC(C)CC4)CC3)cc2CC1C (stereo not given),-2,34,-1,-3,0,.,.,
O=C(COc1ccc2c(c1)oc(=O)c1ccccc12)NC(Cc1ccc(Cl)cc1)C(=O)O (stereo not given),56*,-14,-5,-1,-1,56*,19*,
Cc1nc(SCC(=O)NCC2CCCO2)c2cc(-c3ccccc3)sc2n1 (stereo not given),4,-56,-4,2,-3,.,.,
CC(C)=C1C(=O)NN(c2ccc(F)c(Cl)c2)C1=O,83*,-10,1,4,-1,19,6.8*,
SMILES,rCAG RNA binder,NR2E3 ag-1,NR1D1 modulator,NR2E3 ag-2,PG9 binder,rCAG binder conf,DNA CAG counter,others
COC(=O)c1cc2c(c3c4ccccc4n(S(=O)(=O)c4cccc(C)c4)c13)C(=O)N(Cc1ccccc1OC)C2,17,.,9,.,0,.,.,
CCOC(=O)N1CCN(C(=O)c2oc3ccc(S(=O)(=O)N4CCCCC4)cc3c2C)CC1,-2,20,-4,-2,-2,.,.,
COCCN(C)Cc1nc(C(c2ccccc2)c2ccccc2)no1,-7,8,4,1,-2,.,.,
CC1(c2cccc3ccccc23)OC(=O)c2ccccc21 (stereo not given),5,31,8,.,0,.,.,
COc1ccc(-c2nn(-c3ccccc3)cc2C(=O)NC(=S)NNC(=O)c2ccncc2)cc1,56*,-29,5,1,-1,55*,20*,
Cc1noc(NS(=O)(=O)c2ccc(NC(=O)CCC3CCCCC3)cc2)c1C,45*,-19,1,0,-2,46*,8.6*,DNA CAG DR=>30
Cc1ccc(CNC(=O)C2CC(c3ccccc3C(F)(F)F)=NO2)o1 (stereo not given),38*,22,-3,-2,1,5,3,
Cc1cc(C)nc(NS(=O)(=O)c2ccc(NC(=O)c3cc(-c4ccccc4)nc4ccccc34)cc2)n1,49*,9,-1,0,-2,62*,25*,
CN(C)S(=O)(=O)N1CCC(Oc2ccc(C(=O)NC3Cc4ccccc4C3)cc2)CC1,-6,-33,1,1,0,.,.,
CC(C)(C)OC(=O)N1CCC2CCN(S(=O)(=O)c3ccccc3)CC21 (stereo not given),-1,.,-1,.,0,.,.,
COc1ccc(/C=N/NS(=O)(=O)c2ccccc2)cc1OC,0,-9,-6,3,-2,.,.,
COc1cc(NS(=O)(=O)c2ccc(Nc3nc(-c4ccccn4)cs3)cc2)nc(OC)n1,45*,-6,-5,6,-1,34,8.9*,
CCOC(=O)c1sc(N2N=C(C)/C(=C\c3ccc(OCC(=O)OC)cc3)C2=O)nc1C,52*,11,5,-1,-3,45*,10*,

# Screens: PubChem, several laboratories
